ChEMBL document CHEMBL3784986, “Discovery and Characterization of Biased Allosteric Agonists of the Chemokine Receptor CXCR3” (J Med Chem, 2016)
The source made the active and inactive calls. The rule behind the calls is not given here.

Key:
[1] = biological target: T1, C-X-C chemokine receptor type 3 (Homo sapiens) (UniProt P49682); experiment: Positive allosteric modulation of human CXCR3 expressed in HEK293T cell membranes after 30 mins by [35S]GTPgammaS incorporation assay relative to CXCL11; type: functional; details: HEK-293T
T1 sequence (whole entry): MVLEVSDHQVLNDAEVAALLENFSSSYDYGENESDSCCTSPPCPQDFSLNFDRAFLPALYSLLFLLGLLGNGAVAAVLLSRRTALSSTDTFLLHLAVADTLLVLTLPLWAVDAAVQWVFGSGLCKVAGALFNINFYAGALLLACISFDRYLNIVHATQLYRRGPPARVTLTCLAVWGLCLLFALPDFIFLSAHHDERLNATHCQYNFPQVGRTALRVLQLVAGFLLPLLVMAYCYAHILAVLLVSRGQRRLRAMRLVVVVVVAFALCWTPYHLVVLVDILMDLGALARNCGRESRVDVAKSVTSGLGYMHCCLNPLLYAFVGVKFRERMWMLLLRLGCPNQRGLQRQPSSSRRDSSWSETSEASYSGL
Method in brief: (§1)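 Membranes from HEK293 cells stably expressing CXCR3 (30 µg/mL protein) in 20 mM HEPES, 10 mM MgCl2, 100 mM NaCl, 100 mg/L saponin, pH 7.4. Compound plus 1 µM GDP preincubated 30 min at 37 °C, then 0.10 nM [35S]GTPγS added for 30 min at 37 °C. Filtered on GF/B and counted. Efficacy expressed as % of CXCL11. Three experiments in triplicate, pEC50 by nonlinear regression.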

[2] = Cytotoxicity against HEK293T cells expressing CXCR3 at 10 uM incubated overnight by ApoTox-Glo Triplex assay; type: cell-based; details: human, hek-293t
Method in brief: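 10,000 HEK293T cells stably expressing CXCR3 incubated overnight with compound at 10 µM. ApoTox-Glo triplex. Viability read by fluorescence at 400Ex/505Em (GF-AFC) and cytotoxicity at 485Ex/520Em (bis-AAF-R110), each after a 30 min reagent step. Caspase-3/7 luminescence then read after a further 30 min.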

[3] = biological target: T1, C-X-C chemokine receptor type 3 (Homo sapiens); experiment: Inhibition of CXCL11-mediated activation of human CXCR3 expressed in HEK cells; type: cell-based; details: HEK293
[4] = biological target: T1, C-X-C chemokine receptor type 3 (Homo sapiens); experiment: Inhibition of CXCL10-mediated activation of human CXCR3 expressed in HEK cells; type: cell-based; details: HEK293
[5] = biological target: T1, C-X-C chemokine receptor type 3 (Homo sapiens); experiment: Positive allosteric modulation of ProLink1-tagged wild type CXCR3 (unknown origin) expressed in HEK293T cells assessed as beta-arrestin-2 recruitment incubated for 4 hrs by chemiluminescence-based microplate reader method; type: cell-based; details: HEK-293T
Method in brief: (§2)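 HEK293 cells stably expressing β-gal enzyme acceptor, transiently transfected with PK1- or PK2-tagged wild-type CXCR3, 2000 cells/well, grown overnight at 37 °C. Compounds or CXCL11 in PBS pH 7.4 with 0.20% BSA added for 4 h. Detection mix 60 min at room temperature, then chemiluminescence read. Efficacy expressed as % of CXCL11 effect. Two to three experiments in triplicate.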

[6] = biological target: T1, C-X-C chemokine receptor type 3 (Homo sapiens); experiment: Positive allosteric modulation of ProLink1-tagged wild type CXCR3 (unknown origin) expressed in HEK293T cells assessed as beta-arrestin-2 recruitment incubated for 4 hrs by chemiluminescence-based microplate reader method relative to CXCL11; type: cell-based; details: HEK-293T; method in brief: as §2
[7] = biological target: T1, C-X-C chemokine receptor type 3 (Homo sapiens); experiment: Positive allosteric modulation of human CXCR3 expressed in HEK293T cell membranes after 30 mins by [35S]GTPgammaS incorporation assay; type: functional; details: HEK-293T; method in brief: as §1
[8] = biological target: T1, C-X-C chemokine receptor type 3 (Homo sapiens); experiment: Positive allosteric modulation of ProLink2-tagged wild type CXCR3 (unknown origin) expressed in HEK293T cells assessed as beta-arrestin-2 recruitment incubated for 4 hrs by chemiluminescence-based microplate reader method relative to CXCL11; type: cell-based; details: HEK-293T; method in brief: as §2

Efficacy [1] | inhibition [3] | inhibition [4] | pEC50 [5] | Efficacy [6] | pEC50 [7] | Efficacy [8] [%] | Activity [7] | SMILES | Activity [2]
20% | inactive | inactive | inactive | inactive | – | – | – | CC(C)(C)OC(=O)N[C@@H](CCCCNC(=O)[C@@H]1Cc2ccccc2CN1C(=O)CCC(=O)c1ccc(F)cc1)C(=O)NCC(c1ccccc1)c1ccccc1 | Non-toxic
– | inactive | inactive | – | – | – | – | – | CC(C)(C)OC(=O)N[C@H](CCCCNC(=O)[C@@H]1Cc2ccccc2CN1)C(=O)NCC(c1ccccc1)c1ccccc1 | Non-toxic
85% | – | – | – | 108% | – | 198 | – | NCCCC[C@@H](NC(=O)[C@@H]1Cc2ccccc2CN1C(=O)CCC(=O)c1ccccc1)C(=O)NCC(c1ccccc1)c1ccccc1 | –
inactive | inactive | inactive | inactive | inactive | inactive | – | – | CC(C)(C)OC(=O)N[C@@H](CCCCNC(=O)[C@@H]1Cc2ccccc2CN1C(=O)CCC(=O)c1cccs1)C(=O)NCC(c1ccccc1)c1ccccc1 | –
inactive | inactive | inactive | inactive | inactive | inactive | – | – | CC(C)(C)OC(=O)N[C@@H](CCCCNC(=O)[C@@H]1Cc2ccccc2CN1C(=O)CCC(=O)c1ccco1)C(=O)NCC(c1ccccc1)c1ccccc1 | –
25% | inactive | inactive | – | 28% | – | 79 | – | N[C@H](CCCCNC(=O)[C@@H]1Cc2ccccc2CN1C(=O)CCC(=O)c1ccccc1)C(=O)NCC(c1ccccc1)c1ccccc1 | –
34% | inactive | inactive | – | 31% | – | 79 | – | CC(C)(C)OC(=O)N[C@@H](CCCCNC(=O)[C@@H]1Cc2ccccc2CN1)C(=O)NCC(c1ccccc1)c1ccccc1 | Non-toxic
109% | – | – | – | 139% | – | – | Dose-dependent effect | NCCCC[C@H](NC(=O)[C@@H]1Cc2ccccc2CN1C(=O)CCC(=O)c1ccccc1)C(=O)NCC(c1ccccc1)c1ccccc1.O=C(O)C(F)(F)F | Non-toxic

Further lines, the compound ahead of its results:

SMILES | Efficacy [1] | inhibition [3] | inhibition [4] | pEC50 [5] | Efficacy [6] | pEC50 [7] | Efficacy [8] [%] | Activity [7] | Activity [2]
CC(C)(C)OC(=O)N[C@@H](CCCCNC(=O)[C@@H]1Cc2ccccc2CN1C(=O)CCC(=O)N1CCCCC1)C(=O)NCC(c1ccccc1)c1ccccc1 | inactive | inactive | inactive | inactive | inactive | inactive | – | – | –
CC(C)(C)OC(=O)NCCCC[C@H](NC(=O)OCc1ccccc1)C(=O)NCC(c1ccccc1)c1ccccc1 | – | – | – | – | – | – | – | – | Non-toxic
N[C@@H](CCCCNC(=O)[C@@H]1Cc2ccccc2CN1)C(=O)NCC(c1ccccc1)c1ccccc1 | 40% | inactive | inactive | – | 14% | – | 85 | – | –
CC(C)(C)OC(=O)N[C@@H](CCCCNC(=O)[C@@H]1Cc2ccccc2CN1C(=O)CCC(=O)N1CCOCC1)C(=O)NCC(c1ccccc1)c1ccccc1 | inactive | inactive | inactive | inactive | inactive | inactive | – | – | –
CC(C)(C)OC(=O)N[C@@H](CCCCNC(=O)[C@@H]1Cc2ccccc2CN1C(=O)CCCc1ccccc1)C(=O)NCC(c1ccccc1)c1ccccc1 | 29% | inactive | inactive | inactive | inactive | – | – | – | Non-toxic
COc1ccc(C(=O)CCC(=O)N2Cc3ccccc3C[C@H]2C(=O)NCCCC[C@H](NC(=O)OC(C)(C)C)C(=O)NCC(c2ccccc2)c2ccccc2)cc1OC | 18% | inactive | inactive | inactive | inactive | – | – | – | Non-toxic
CC(=O)CCC(=O)N1Cc2ccccc2C[C@H]1C(=O)NCCCC[C@H](NC(=O)OC(C)(C)C)C(=O)NCC(c1ccccc1)c1ccccc1 | inactive | inactive | inactive | – | 34% | inactive | 63 | – | Non-toxic
CC(C)(C)OC(=O)N[C@H](CCCCNC(=O)[C@@H]1Cc2ccccc2CN1C(=O)CCC(=O)c1ccccc1)C(=O)NCC(c1ccccc1)c1ccccc1 | inactive | inactive | inactive | – | 16% | inactive | 88 | – | Non-toxic
CC(C)(C)OC(=O)N[C@@H](CCCCNC(=O)[C@@H]1Cc2ccccc2CN1C(=O)CCC(=O)c1ccc(S(C)(=O)=O)cc1)C(=O)NCC(c1ccccc1)c1ccccc1 | 25% | inactive | inactive | inactive | inactive | – | – | – | Non-toxic
CC(C)(C)OC(=O)N[C@@H](CCCCNC(=O)[C@@H]1Cc2ccccc2CN1C(=O)CCCC(=O)c1ccccc1)C(=O)NCC(c1ccccc1)c1ccccc1 | inactive | inactive | inactive | – | 20% | inactive | 56 | – | Non-toxic
CC(C)(C)OC(=O)N[C@@H](CCCCNC(=O)[C@@H]1Cc2ccccc2CN1C(=O)CCc1ccccc1)C(=O)NCC(c1ccccc1)c1ccccc1 | 30% | inactive | inactive | – | 19% | – | 29 | – | Non-toxic
N[C@@H](CCCCNC(=O)[C@@H]1Cc2ccccc2CN1C(=O)CCCC(=O)c1ccccc1)C(=O)NCC(c1ccccc1)c1ccccc1 | inactive | inactive | inactive | – | 20% | inactive | 91 | – | –
N[C@@H](CCCCNC(=O)[C@@H]1Cc2ccccc2CN1C(=O)CCC(=O)c1ccccc1)C(=O)NCC(c1ccccc1)c1ccccc1 | inactive | inactive | inactive | – | 17% | inactive | 27 | – | –
CC(C)(C)OC(=O)NCCCC[C@@H](NC(=O)[C@@H]1Cc2ccccc2CN1C(=O)CCC(=O)c1ccccc1)C(=O)NCC(c1ccccc1)c1ccccc1 | 33% | – | – | – | 36% | – | 30 | – | –
CN1CCN(C(=O)CCC(=O)N2Cc3ccccc3C[C@H]2C(=O)NCCCC[C@H](NC(=O)OC(C)(C)C)C(=O)NCC(c2ccccc2)c2ccccc2)CC1 | inactive | inactive | inactive | inactive | inactive | inactive | – | – | –
